Calls of active or inactive are those of the source. The calls are words filed in the database; no cut-off is given here.
Columns and labels:
RAW264.7 [1] = assay: Antiinflammatory activity in mouse RAW264.7 cells assessed as inhibition of LPS-stimulated IL-6 mRNA expression at 10 uM after 24 hrs by RT-qPCR analysis relative to control; format: functional; conditions: RAW264.7, 24 h
Outline: (§1)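 RAW 264.7 cells grown in DMEM with 10% heat-inactivated FBS and 1% penicillin-streptomycin at 37 °C, 5% CO2. Plated at 3 × 10^5 cells/mL in six-well plates, left 24 h. Then given 0.1 μg/mL LPS with or without test compound (0.1–100 μM) for 24 h. mRNA quantified by RT-qPCR after RNA extraction, normalized to 18s mRNA and expressed as ratio to DMSO. SB203580 (10 μM) served as reference. Mean ± SD of three independent experiments.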

RAW264.7 [2] = assay: Antiinflammatory activity in mouse RAW264.7 cells assessed as inhibition of LPS-stimulated TNF-alpha mRNA expression at 0.1 to 100 uM after 24 hrs by RT-qPCR analysis; format: functional, cell-based; outline: as §1
RAW264.7 [3] = assay: Antiinflammatory activity in mouse RAW264.7 cells assessed as inhibition of LPS-stimulated COX-2 mRNA expression at 0.1 to 100 uM after 24 hrs by RT-qPCR analysis; format: functional, cell-based; outline: as §1
RAW264.7 [4] = assay: Cytotoxicity against mouse RAW264.7 cells; format: cell-based; conditions: for Activity: mouse, raw264.7
RAW264.7 [5] = assay: Antiinflammatory activity in mouse RAW264.7 cells assessed as inhibition of LPS-stimulated IL-6 mRNA expression after 24 hrs by RT-qPCR analysis; format: functional, cell-based; conditions: for IC50: RAW264.7, 24 h; outline: as §1

Row | IC50 (RAW264.7 [5]) [µM] | Structure (SMILES) | inhibition at 10 µM (RAW264.7 [1]) [%] | inhibition (RAW264.7 [2]) | inhibition (RAW264.7 [3]) | Activity (RAW264.7 [4]) | inhibition (RAW264.7 [5]) | IC50 (RAW264.7 [4]; Mus musculus, RAW264.7) [µM]
1 | 5.2 | C=C(CC[C@@H](C)[C@H]1[C@H](O)C[C@H]2[C@@H]3CC=C4C[C@@H](O)CC[C@]4(C)[C@H]3CC[C@]12C)C(C)C | 67 | inactive | inactive | Non-toxic | Dose-dependent effect | 
2 |  | CC(C)=CCC[C@@H](C)[C@H]1CC[C@H]2C3=C[C@@H](O)[C@H]4C(=O)[C@](C)(CC[C@@H]4O)[C@H]3CC[C@]12C |  |  |  |  |  | 65
3 |  | C[S+]([O-])c1ccc(-c2nc(-c3ccc(F)cc3)c(-c3ccncc3)[nH]2)cc1 (centres undefined) [SB-203580] | 53 |  |  |  |  | 
4 | 5 | CC(=O)O[C@H]1CC[C@@]2(C)C(=O)[C@@H]1[C@H](O)C=C1[C@@H]3CC[C@H]([C@H](C)CCC=C(C)C)[C@@]3(C)CC[C@@H]12 | 69 | inactive | inactive | Non-toxic | Dose-dependent effect | 

— ChEMBL document CHEMBL3576870, “Monanchosterols A and B, bioactive bicyclo[4.3.1]steroids from a Korean sponge Monanchora sp” (J Nat Prod, 2015)
